How the values were obtained:
[1] = folding enthalpy; higher = less favourable; fluorescence melt of hairpins on a sequencing array, two-state fit; details: sodium 0.088 M
How it was run: (§1)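 Folding enthalpy and melting temperature come from bootstrapped two-state fits to Cy3 fluorescence of library hairpins carrying annealed Cy3 and quencher oligos on a sequenced MiSeq flow cell. Imaging was done in 50 mM Na-HEPES pH 8.0, 25 mM NaCl, stepping by 2.5 °C up to 60 °C, and signals were normalised to pre-quench Cy3 and to control constructs. Results of four replicates were combined by inverse variance, and fitted temperatures were raised by 9.35 °C to match UV melts.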

[2] = melting temperature; fluorescence melt of hairpins on a sequencing array, two-state fit, raised by 9.35 °C to match UV melts; details: sodium 0.088 M
How it was run: as §1

Sequence | folding enthalpy [1] | Tm [2]
GATCCCATATGGGATC ((((((....)))))) | -35.3 kcal/mol | 61.8 °C
GATCCCATGAGGGATC ((((((....)))))) | -30.3 kcal/mol | 61.4 °C
GATCCCATGGGGATC ((((((...)))))) | -33.2 kcal/mol | 65.8 °C
GATCCCCAAAGGGATC ((((((....)))))) | -33.5 kcal/mol | 59.7 °C
GATCCCCACCGGGATC ((((((....)))))) | -34.7 kcal/mol | 57.3 °C
GATCCCCATGGGATC ((((((...)))))) | -37.5 kcal/mol | 63 °C
GATCCCCCACGGGATC ((((((....)))))) | -35.6 kcal/mol | 58.1 °C
GATCCCCCCAGGGATC ((((((....)))))) | -38.1 kcal/mol | 63.3 °C
GATCCCCCCTGGGATC ((((((....)))))) | -39.1 kcal/mol | 58.4 °C
GATCCCCCGAAAGGGATC (((..(((....)))))) | -30.7 kcal/mol | 52.4 °C
GATCCCCCTCGGGATC ((((((....)))))) | -34 kcal/mol | 58.2 °C
GATCCCCGAAGGGATC ((((((....)))))) | -15.6 kcal/mol | 57.1 °C
GATCCCCGCAGGGATC ((((((....)))))) | -18.1 kcal/mol | 62.8 °C
GATCCCCGTAGGGATC ((((((....)))))) | -20.6 kcal/mol | 61.9 °C
GATCCCCGTTGGGATC ((((((....)))))) | -32.3 kcal/mol | 62.2 °C
GATCCCCTCCGGGATC ((((((....)))))) | -36 kcal/mol | 58.4 °C
GATCCCCTCGGGGATC ((((((....)))))) | -32.5 kcal/mol | 67.6 °C
GATCCCCTGCGGGATC ((((((....)))))) | -33.6 kcal/mol | 58.2 °C
GATCCCCTGGGGATC ((((((...)))))) | -32.8 kcal/mol | 64.8 °C
GATCCCGAAAGGGAGATC ((((((....)))..))) | -20.6 kcal/mol | 50.5 °C
GATCCCGAAAGGGCATC ((((((....))).))) | -17 kcal/mol | 42.1 °C
GATCCCGAAAGGGGCATC ((((((....)))..))) | -11.6 kcal/mol | 35.6 °C
GATCCCGACCGGGATC ((((((....)))))) | -37.5 kcal/mol | 66.5 °C
GATCCCGAGGGGATC ((((((...)))))) | -42.5 kcal/mol | 62.6 °C

Sequence | folding enthalpy [1] | Tm [2]
GATCCCGAGGGGGATC ((((((....)))))) | -35.3 kcal/mol | 59.7 °C
GATCCCGATGGGGATC ((((((....)))))) | -34.8 kcal/mol | 63.3 °C
GATCCCGCAGGGGATC ((((((....)))))) | -15.7 kcal/mol | 65.5 °C
GATCCCGCCCGGGATC ((((((....)))))) | -32.8 kcal/mol | 67.1 °C
GATCCCGCCTGGGATC ((((((....)))))) | -39.1 kcal/mol | 64.9 °C
GATCCCGCGGGGGATC ((((((....)))))) | -31 kcal/mol | 59.9 °C
GATCCCGCTTGGGATC ((((((....)))))) | -46.9 kcal/mol | 59.5 °C
GATCCCGGACGGGATC ((((((....)))))) | -34.5 kcal/mol | 68.5 °C
GATCCCGGCGGGATC ((((((...)))))) | -36.5 kcal/mol | 68.2 °C
GATCCCGGCGGGGATC ((((((....)))))) | -47.7 kcal/mol | 61.3 °C
GATCCCGGCTGGGATC ((((((....)))))) | -32 kcal/mol | 60.4 °C
GATCCCGTCGGGATC ((((((...)))))) | -37.7 kcal/mol | 67.2 °C
GATCCCGTGCGGGATC ((((((....)))))) | -35.8 kcal/mol | 66.3 °C
GATCCCGTTCGGGATC ((((((....)))))) | -43.2 kcal/mol | 67.8 °C
GATCCCTAGAGGGATC ((((((....)))))) | -40.2 kcal/mol | 59 °C
GATCCCTAGGGGATC ((((((...)))))) | -35.4 kcal/mol | 61.1 °C
GATCCCTAGGGGGATC ((((((....)))))) | -34.8 kcal/mol | 60.4 °C
GATCCCTCGTGGGATC ((((((....)))))) | -40.2 kcal/mol | 62.2 °C
GATCCCTGCGGGATC ((((((...)))))) | -35.8 kcal/mol | 66.1 °C
GATCCCTGGAGGGATC ((((((....)))))) | -34.4 kcal/mol | 59.4 °C
GATCCCTTCGGGATC ((((((...)))))) | -41.1 kcal/mol | 65.3 °C
GATCCCTTGAGGGATC ((((((....)))))) | -42.9 kcal/mol | 62.4 °C
GATCCGAACCGGATC ((((((...)))))) | -40.2 kcal/mol | 57 °C
GATCCGAAGACGGATC ((((((....)))))) | -37 kcal/mol | 54.7 °C

Sequence | folding enthalpy [1] | Tm [2]
GATCCGACATCGGATC ((((((....)))))) | -46.8 kcal/mol | 55.8 °C
GATCCGACCTCGGATC ((((((....)))))) | -40.9 kcal/mol | 59.1 °C
GATCCGAGATCGGATC ((((((....)))))) | -42.3 kcal/mol | 56.4 °C
GATCCGAGTGCGGATC ((((((....)))))) | -40.6 kcal/mol | 59.1 °C
GATCCGATACGGATC ((((((...)))))) | -32.7 kcal/mol | 59.6 °C
GATCCGATCCGGATC ((((((...)))))) | -33.7 kcal/mol | 58.5 °C
GATCCGCACACGGATC ((((((....)))))) | -44.5 kcal/mol | 59.9 °C
GATCCGCAGCCGGATC ((((((....)))))) | -40.7 kcal/mol | 55.9 °C
GATCCGCATCCGGATC ((((((....)))))) | -38 kcal/mol | 56.6 °C
GATCCGCCGTCGGATC ((((((....)))))) | -40.7 kcal/mol | 56.9 °C
GATCCGCCTTCGGATC ((((((....)))))) | -44.3 kcal/mol | 55.9 °C
GATCCGCGAAAGCGCATC (((.(((....))).))) | -14.1 kcal/mol | 36.5 °C
GATCCGCGCCGGATC ((((((...)))))) | -33.9 kcal/mol | 60 °C
GATCCGCGTCGGATC ((((((...)))))) | -35.6 kcal/mol | 57.3 °C
GATCCGCTACGGATC ((((((...)))))) | -31.7 kcal/mol | 57.2 °C
GATCCGCTCCGGATC ((((((...)))))) | -37.5 kcal/mol | 59.2 °C
GATCCGCTGTCGGATC ((((((....)))))) | -42.1 kcal/mol | 57.8 °C
GATCCGGACGCGGATC ((((((....)))))) | -38 kcal/mol | 59.5 °C
GATCCGGATACGGATC ((((((....)))))) | -38.8 kcal/mol | 67.9 °C
GATCCGGATCGGATC ((((((...)))))) | -35.4 kcal/mol | 55.6 °C
GATCCGGGAAACCGAATC (((.(((....))).))) | -24.5 kcal/mol | 38.2 °C
GATCCGGTCTCGGATC ((((((....)))))) | -26.6 kcal/mol | 58.6 °C
GATCCGTACGCGGATC ((((((....)))))) | -39.5 kcal/mol | 63.5 °C
GATCCGTCACCGGATC ((((((....)))))) | -41.6 kcal/mol | 57.2 °C

Sequence | folding enthalpy [1] | Tm [2]
GATCCGTCGGCGGATC ((((((....)))))) | -39.3 kcal/mol | 59 °C
GATCCGTGACCGGATC ((((((....)))))) | -44.1 kcal/mol | 56 °C
GATCCGTGCTCGGATC ((((((....)))))) | -43.9 kcal/mol | 59.7 °C
GATCCGTGGTCGGATC ((((((....)))))) | -38.8 kcal/mol | 58.7 °C
GATCCGTGTCGGATC ((((((...)))))) | -34.4 kcal/mol | 60.5 °C
GATCCGTTATCGGATC ((((((....)))))) | -36 kcal/mol | 59.2 °C
GATCCGTTGGCGGATC ((((((....)))))) | -36.5 kcal/mol | 59.6 °C
GATCCGTTGTCGGATC ((((((....)))))) | -44.4 kcal/mol | 59.4 °C
GATCCGTTTACGGATC ((((((....)))))) | -39.3 kcal/mol | 68.1 °C
GATCCGTTTCGGATC ((((((...)))))) | -38 kcal/mol | 63 °C
GATCCTAAACAGGATC ((((((....)))))) | -31.5 kcal/mol | 49 °C
GATCCTAACAAGGATC ((((((....)))))) | -32.6 kcal/mol | 51.5 °C
GATCCTAACAGGATC ((((((...)))))) | -40.5 kcal/mol | 55.3 °C
GATCCTAACCAGGATC ((((((....)))))) | -32.3 kcal/mol | 52 °C
GATCCTAACTAGGATC ((((((....)))))) | -36.2 kcal/mol | 53.3 °C
GATCCTAATTAGGATC ((((((....)))))) | -45.2 kcal/mol | 52 °C
GATCCTACCTAGGATC ((((((....)))))) | -31.6 kcal/mol | 53 °C
GATCCTACGTAGGATC ((((((....)))))) | -40.6 kcal/mol | 53.3 °C
GATCCTACTAGGATC ((((((...)))))) | -36.2 kcal/mol | 53.6 °C
GATCCTAGAGAGGATC ((((((....)))))) | -35.4 kcal/mol | 48 °C
GATCCTAGCAGGATC ((((((...)))))) | -37 kcal/mol | 55.9 °C
GATCCTAGCCAGGATC ((((((....)))))) | -40.2 kcal/mol | 52.1 °C
GATCCTAGGAAGGATC ((((((....)))))) | -32.8 kcal/mol | 50.1 °C
GATCCTAGGCAGGATC ((((((....)))))) | -35.4 kcal/mol | 53.3 °C

— the array DNA melting data of Ke et al. (doi:10.1101/2024.01.08.574731)
